# A selection: hits, their analogues and other compounds. The true share with any hit is near 2.5%.
# NALP3 yeast inh: NALP3 inflammasome inhibitors in reconstituted yeast, primary screen, luminescence, uHTS. Yeast reconstituted NLRP3/ASC/caspase-1, beta-gal luminescence, 24 h. inhibition, % at 10 µM. 330,000 tested, 0.39% active. AID 2825, 2010;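 active means inhibition of 50% or more; inactive means inhibition below 50%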;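 further: plate controls were induced DMSO wells for no effect and uninduced yeast grown without galactose for full effect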
# MC4R ag barr: MC4R agonists recruiting beta-arrestin, primary screen, cell-based, luminescence, agonist arm of biased-ligand search; U2OS MC4R beta-arrestin complementation; percent of melanotan II response, DMSO zero; activation, % at 8.9 µM; 360,000 tested, 0.98% active; AID 540308, 2011;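 active means activation above a per-plate cutoff, the mean activation of sample wells on that plate plus 3 SD, cut at about 8% in these data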
# Target sequence (P32245 whole entry, looked up): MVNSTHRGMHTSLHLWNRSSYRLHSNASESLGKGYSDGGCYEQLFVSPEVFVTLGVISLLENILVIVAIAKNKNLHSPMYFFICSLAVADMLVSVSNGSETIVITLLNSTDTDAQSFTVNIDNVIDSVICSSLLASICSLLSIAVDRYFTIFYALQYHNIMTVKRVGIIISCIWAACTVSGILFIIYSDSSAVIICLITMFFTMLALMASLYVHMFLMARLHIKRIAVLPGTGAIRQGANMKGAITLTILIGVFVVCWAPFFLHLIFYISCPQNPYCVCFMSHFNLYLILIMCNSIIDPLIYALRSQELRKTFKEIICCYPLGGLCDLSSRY
# NALP1 inh: NALP1 inflammasome inhibitors in reconstituted yeast, colorimetric, S. cerevisiae, triplicate retest | S. cerevisiae NALP1/ASC/caspase-1 growth, X-gal OD620, 72 h | inhibition, % at 10 µM | 280,000 tested, 0.61% active; in the data active means inhibition mostly above about 24%, no sharp cut-off; inactive means mostly below about 32%
# Tb MetRS inh: T. brucei MetRS inhibitors, primary screen, biochemical, luminescence | methionyl-tRNA synthetase (Trypanosoma brucei brucei) | purified T. brucei MetRS, ATP depletion, Kinase-Glo luminescence | inhibition, % at 11.9 µM | 360,000 tested, 0.4% active | AID 624268, 2012;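 active means inhibition above a per-plate cutoff of the control wells' mean inhibition plus 3 SD, cut at about 5.5% in these data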;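 further: 0% = DMSO wells median and 100% = median of wells with control inhibitor compound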
#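 Measured by: Kinase-Glo luciferase luminescence reporting remaining unconsumed ATP. Material: purified T. brucei MetRS enzyme. Doses: 11.9 µM compound single dose, 0.9% DMSO. Medium: HEPES buffer containing pyrophosphatase, BSA, spermine, DTT. Times: 15 min preincubation, 2 h reaction, all 25 °C. Reagent: methionine, ATP and bulk E. coli tRNA.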
# Bfl-1 A1 inh: caspase 3/7 activation in MEF A1-2A-BIM cells, primary screen, A1 inhibitor project, cell-based, luminescence, HTS. Caspase-Glo 3/7 luminescence, 3 h; percent of clofoctol response, vehicle zero. caspase activation, % (concentration not given with the values). 330,000 tested, 0.066% active. AID 2462, 2010;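 active means over half of replicate activation scores above 10%, or exactly half above 10 with the replicate mean above 10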
# MC4R antag cAMP: MC4R antagonists of cAMP signaling, primary screen, cell-based, TR-FRET, antagonist arm of biased-ligand search; Melanocortin receptor 4 (Homo sapiens), P32245; MC4R-expressing cells, MTII-stimulated cAMP, LANCE TR-FRET; inhibition, % at 6.5 µM; 360,000 tested, 0.48% active; AID 540295, 2011;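 active means inhibition above its plate's cutoff, the mean of tested wells on that plate plus 3 SD, cut at about 29% in these data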;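 further: 0% = Melanotan II alone and 100% = Melanotan II plus saturating MCL0020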
#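 Assay system: human MC4R-expressing U2OS cells; reagent: Melanotan II stimulation of cells; dosing: 6.5 µM single dose; timing: compound 30 min, challenge 1 h, detection 1 h; signal: TR-FRET cAMP assay; replicates: one well per compound, no replicates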
# Tb MetRS conf: T. brucei MetRS inhibitors, confirmation, biochemical, luminescence; 1,400 tested, 93% active; shares compounds with Tb MetRS inh; inhibition, % at 11.9 µM; T. brucei MetRS enzyme, luminescence (ATP depletion); in the data active means inhibition above about 7%
# Jurkat cytotox: Jurkat T cell cytotoxicity, cytotoxicity control for T. brucei MetRS inhibitor project, luminescence, high throughput. shares compounds with Tb MetRS inh. 1,400 tested, 12% active. Jurkat cells viability, ATP luminescence. inhibition, % at 8.3 µM; in the data active means inhibition above about 15%;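 further: 0% = vehicle and 100% = reference inhibitor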
# TbMetRS FP orth: T. brucei MetRS inhibitors, orthogonal assay for T. brucei MetRS inhibitor project, biochemical, fluorescence polarization. shares compounds with Tb MetRS inh. purified T. brucei MetRS. inhibition, % at 11.9 µM. 1,400 tested, 44% active; in the data active means inhibition above about 17%;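 further: 0% = vehicle wells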
# * = called active by the depositor; u = inconclusive; x = no result shown.
SMILES,NALP3 yeast inh,MC4R ag barr,NALP1 inh,Tb MetRS inh,Bfl-1 A1 inh,MC4R antag cAMP,Tb MetRS conf,Jurkat cytotox,TbMetRS FP orth
COc1cc(NC(=O)CCN2CC(C)OC(C)C2)cc(OC)c1 (stereo not drawn),31.8,1.2,7.2,5.8*,-0.1,20.5,0.4,1.9,2.8
O=C(CSc1n[nH]c(-c2ccc(Br)cc2)n1)NC1CCCC1,21.5,1.7,x,12.5*,0.3,12.0,41.4*,0.8,13.6
COc1cc(OC)cc(C(=O)NC(=S)Nc2ccc3c4c(cccc24)CC3)c1,9.4,-1.4,25.2,-1.0,0.7,-0.8,x,x,x
O=C(N/N=C/c1cccc(Oc2ccccc2)c1)c1cccc(Br)c1,35.5,-1.2,9.0,0.3,-2.9,4.4,x,x,x
CC(C)(C)c1ccc(C(=O)N2CCC2(C)C(=O)NS(=O)(=O)c2ccc(C#N)cc2)cc1 (stereo not drawn),x,0.1,x,0.0,x,3.6,x,x,x
N=c1sccn1CC(=O)NCCc1ccc(Cl)cc1Cl,4.6,-2.5,15.1,16.1*,0.2,-7.9,41.6*,-4.7,10.3
COc1ccc(S(=O)(=O)N2CCC(C(=O)NC3CCCCC3C)CC2)cc1 (stereo not drawn),-0.8,0.0,-18.5,-0.6,-0.1,12.9,x,x,x
O=C1[C@@H]2Cc3c([nH]c4ccccc34)C(c3ccccc3)N2C(=O)CN1C1CCN(Cc2ccccc2)CC1 (stereo partly drawn),-0.1,3.3,9.1,-0.9,0.2,-6.2,x,x,x
Cc1ccc(NC(=O)CN(C)C(=O)Cc2ccc(Cl)cc2Cl)cc1,20.2,1.0,14.2,53.8*,0.6,1.1,66.9*,-2.5,42.0*
O=C(CCCCn1c(=O)[nH]c2ccccc2c1=O)N1CCN(c2cccc(C(F)(F)F)c2)CC1,13.3,0.0,12.4,12.0*,0.0,4.7,14.0*,8.0,4.5
O=C1C2Sc3[nH]c(=O)sc3C(c3cc([N+](=O)[O-])ccc3O)C2C(=O)N1c1ccccc1 (stereo not drawn),15.3,-1.4,20.8,16.3*,0.3,11.5,19.3*,-0.4,12.0
C#Cc1ccc([C@H]2C=C(C(=O)NCc3nc4ccccc4[nH]3)O[C@@H](OCC)[C@@H]2CCCO)cc1,13.7,0.4,x,12.2*,u,6.7,36.0*,2.7,17.0*
Cc1[nH]c2ccc(Br)cc2c(=O)c1CN1CCCCC1,10.5,2.1,-0.2,33.8*,-0.6,4.3,54.6*,-6.9,27.2*
COC(=O)c1cc2n(n1)CCN(Cc1ccc(OC)cc1)C2=O,2.2,-1.0,-3.2,-0.7,-0.6,0.8,x,x,x
O=C(NCCOc1ccccc1Cl)c1cc(F)c(F)cc1Cl,27.9,-0.7,-7.5,-0.3,0.8,19.9,x,x,x
Cc1ccc(OCC(=O)NNC(=O)c2ccc(F)c(S(=O)(=O)N3CCOCC3)c2)cc1C,x,-1.6,x,-0.1,x,3.1,x,x,x
COc1ccccc1N1CCN(C(=O)C(=O)c2c[nH]c3ccccc23)CC1,13.6,-3.0,3.5,9.3*,1.2,-1.2,26.9*,-2.5,4.1
Cc1ccc2nc(-c3ccc(NC(=O)CSc4nccc(=O)[nH]4)cc3)sc2c1,7.0,-2.8,5.1,-0.2,-3.2,3.5,x,x,x
Cc1cc(C)cc(NC(=O)CCCSc2nc3ccccc3[nH]2)c1,3.3,-1.9,19.6,11.2*,-0.4,0.0,21.6*,-3.7,9.8
CCc1ccc(C2C(=O)c3ccccc3C2=O)cc1,12.5,0.7,x,6.3*,-1.4,4.9,3.0,6.7,-7.2
COc1cc(CCN(C(=O)c2cc3ccccc3[nH]2)C(C)c2nc3ccccc3[nH]2)cc(OC)c1 (stereo not drawn),x,x,x,0.9,x,x,x,x,x
Clc1ccc(OCc2nnc3n2CCCCC3)c(Cl)c1,1.4,3.2,-0.3,16.2*,0.3,-0.9,35.7*,0.0,17.7*
COC(=O)c1ccc(NC(=O)c2nc(S(=O)(=O)Cc3cccc(C)c3)ncc2Cl)cc1,16.1,-6.4,9.1,0.1,2.2,13.6,x,x,x
O=[N+]([O-])c1cccc(COc2ccccc2CO)c1,x,x,x,0.0,x,x,x,x,x
COC(=O)c1nc[nH]c1[N+](=O)[O-],x,-2.9,x,-0.1,x,3.8,x,x,x
SMILES,NALP3 yeast inh,MC4R ag barr,NALP1 inh,Tb MetRS inh,Bfl-1 A1 inh,MC4R antag cAMP,Tb MetRS conf,Jurkat cytotox,TbMetRS FP orth
CN(C)c1ccc(NS(=O)(=O)c2ccc(Cl)cc2)cc1,30.8,0.1,10.0,0.8,-1.9,13.3,x,x,x
O=C(Nc1ccc(Cl)cc1)N(Cc1nc2ccccc2c(=O)[nH]1)Cc1cccs1,13.6,-3.5,12.7,9.8*,1.3,4.1,37.7*,3.0,18.9*
O=S1(=O)CC(N2CCCCC2)CN1Cc1cn(Cc2cccc(Cl)c2)nn1 (stereo not drawn),x,x,x,0.2,x,x,x,x,x
CCCc1nnc(NC(=O)c2cc3ccccc3o2)s1,-3.8,-2.1,6.6,0.7,-2.1,9.2,x,x,x
O=C(Nc1nnc([C@@H]2C[C@H](O)[C@@H](CO)O2)s1)Nc1cccc2c1CCCC2,x,1.3,x,0.2,x,7.0,x,x,x
O=C(Nc1ncc([N+](=O)[O-])s1)c1cccs1,20.2,-0.2,7.1,-2.4,-12.1,20.6,x,x,x
O=C(CSc1nc2ccccc2[nH]1)NCCc1ccc(Cl)cc1,-0.7,1.2,23.6,32.3*,-0.3,-4.9,37.2*,1.1,17.2*
O=S(=O)(c1ccc2nc(SCc3ccc(Cl)cc3)[nH]c2c1)N1CCOCC1,1.9,-0.9,15.4,12.4*,0.7,9.4,17.9*,0.0,18.6*

# Compound activity from PubChem.
